Among the data in ChEMBL document CHEMBL1158835, “Hirsutane sesquiterpenes from the fungus Lentinus connatus BCC 8996” (J Nat Prod, 2005) are IC50 values, retold here.

Values after ≈ are worked out from the molar mass of the structure shown.

The test system of test [1] is Vero. Briefly: Cytotoxicity against african green monkey Vero cells by SRB assay. Particulars: Chlorocebus sabaeus. The format is cell-based. An outline of the steps:
(§1)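 Colorimetric (Skehan) cytotoxicity assay on KB human epidermoid carcinoma, BC human breast cancer, NCI-H187 human small cell lung cancer, and Vero African green monkey kidney […] cells. Ellipticine served as the reference substance. Activity is expressed as IC50.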
On the technique in general: The SRB assay estimates cell density from bound dye.

Test [2] relates to Plasmodium falciparum. The test can be described thus: Antimalarial activity against multidrug-resistant Plasmodium falciparum K1 after 42 hrs by [3H]hypoxanthine uptake. The format is functional, organism-based. An outline of the steps: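 Microculture radioisotope method following Desjardins; growth of multidrug-resistant K1 parasites read as in vitro [3H]-hypoxanthine uptake. IC50 = concentration giving 50% reduction in parasite growth. Dihydroartemisinin run as standard.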

Test [3] relates to NCI-H187. Briefly: Cytotoxicity against human NCI-H187 cells by SRB assay. It counts as functional, cell-based. Put shortly: as §1
Test [4] deals with KB. Briefly: Cytotoxicity against human KB cells by SRB assay. The format is functional, cell-based. An outline of the steps: as §1
Test [5] can be described thus: Cytotoxicity against human BC cells by SRB assay. The format is functional, cell-based. An outline of the steps:
as §1

Broadly, the IC50 is the concentration that inhibits the measured activity by half. On to `COc1ccc2c(c1)C(=O)CC(C)(C)O2`, for which the IC50 in test [1] is more than 50 µg/mL; in test [2], more than 20 µg/mL; in test [3] it was more than 20 µg/mL; in test [4], more than 20 µg/mL; in test [5], more than 20 µg/mL.
For `C[C@H]1[C@@H](O)O[C@@H]2O[C@@]3(C)CC[C@H]4[C@H](C)CC[C@@H]1[C@@]24OO3` [ARTENIMOL], the IC50 in test [2] turned out to be 0.0018 µg/mL (≈ 0.00633 µM).
Take `CC1=C(O)C(=O)[C@]2(O)C[C@H]3CC(C)(C)[C@H](O)[C@H]3[C@]12C` [CONNATUSIN A]: the IC50 was more than 50 µg/mL in test [1]; more than 20 µg/mL in test [2]; more than 20 µg/mL in test [3]; more than 20 µg/mL in test [4]; more than 20 µg/mL in test [5].
As to `CC1(C)C[C@@H]2CC3=CC(=O)[C@@](O)(CO)[C@@]3(C)[C@@H]2[C@H]1O` [CONNATUSIN B], the IC50 in test [1] is more than 50 µg/mL; in test [2], more than 20 µg/mL; in test [3] it was more than 20 µg/mL; in test [4], more than 20 µg/mL; in test [5], more than 20 µg/mL.
Regarding `Cc1c2ccncc2c(C)c2c1[nH]c1ccccc12` [ELLIPTECINE], the IC50 was determined as 0.32 µg/mL (≈ 1.3 µM) in test [3], 0.21 µg/mL (≈ 0.853 µM) in test [4] and 0.27 µg/mL (≈ 1.1 µM) in test [5].
For the molecule `C=C1[C@@H](O)[C@H]2O[C@]23C[C@H]2CC(C)(C)[C@H](O)[C@H]2[C@]13C` [HYPNOPHILIN 1], the IC50 in test [1] was 1.1 µg/mL (≈ 4.39 µM); in test [2], 3.1 µg/mL (≈ 12.4 µM); in test [3], 0.67 µg/mL (≈ 2.68 µM); in test [4], more than 20 µg/mL; in test [5] it was more than 20 µg/mL.
Turning to `C=C1C(=O)[C@H]2O[C@]23C[C@H]2CC(C)(C)[C@H](O)[C@H]2[C@]13C` [HYPNOPHILIN], the IC50 in test [1] was more than 50 µg/mL; in test [2], more than 20 µg/mL; in test [3] it was more than 20 µg/mL; in test [4], more than 20 µg/mL; in test [5] it was more than 20 µg/mL.
On to `CC(C)=C[C@@H](O)C1=CC(=O)[C@@H]2O[C@@H]2C1=O` [PANEPOXYDIONE], for which the IC50 in test [1] was found to be 0.2 µg/mL (≈ 0.961 µM); in test [2], 2.1 µg/mL (≈ 10.1 µM); in test [3], 0.22 µg/mL (≈ 1.06 µM); in test [4], 0.8 µg/mL (≈ 3.84 µM); in test [5], 0.8 µg/mL (≈ 3.84 µM).
Consider `CC(C)=C[C@H](O)C1=C[C@@H](O)[C@@H]2O[C@@H]2C1=O` [PANEPOXYDONE], for which the IC50 in test [1] was determined as 0.9 µg/mL (≈ 4.28 µM); in test [2], 3.4 µg/mL (≈ 16.2 µM); in test [3] it was 0.66 µg/mL (≈ 3.14 µM); in test [4], 1.9 µg/mL (≈ 9.04 µM); in test [5], 2.9 µg/mL (≈ 13.8 µM).
